Reference: ChEMBL document CHEMBL1156633, “Discovery of novel and long acting muscarinic acetylcholine receptor antagonists” (J Med Chem, 2008)
Activity calls are given as the source filed them. The calls are words filed in the database; no cut-off is given here.

Key:
[1] = target: T1, Muscarinic acetylcholine receptor M1 (Homo sapiens, UniProt P11229); test: Antagonist activity at human muscarinic acetylcholine M1 receptor expressed in CHO cells assessed as inhibition of acetylcholine-induced calcium mobilization by FLIPR assay; type: functional, cell-based
T1 sequence (P11229 whole entry): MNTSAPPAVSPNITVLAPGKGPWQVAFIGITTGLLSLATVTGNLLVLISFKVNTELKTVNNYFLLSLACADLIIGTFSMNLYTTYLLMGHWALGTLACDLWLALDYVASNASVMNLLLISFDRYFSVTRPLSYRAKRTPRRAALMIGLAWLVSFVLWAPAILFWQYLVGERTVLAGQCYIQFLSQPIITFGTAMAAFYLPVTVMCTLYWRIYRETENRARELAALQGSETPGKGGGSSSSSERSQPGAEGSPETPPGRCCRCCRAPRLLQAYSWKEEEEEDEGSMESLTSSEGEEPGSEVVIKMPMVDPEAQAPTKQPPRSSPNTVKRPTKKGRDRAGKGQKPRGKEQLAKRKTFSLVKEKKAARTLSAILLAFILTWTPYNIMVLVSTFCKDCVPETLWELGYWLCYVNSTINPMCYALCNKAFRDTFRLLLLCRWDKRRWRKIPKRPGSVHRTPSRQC
Outline: (§1)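 Readout: inhibition of acetylcholine-mediated intracellular Ca2+ mobilization in CHO cells expressing the human receptor subtype, reported as pIC50. Values are the mean of at least two determinations, standard deviation below 0.3 unless otherwise noted.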

[2] = target: T2, Muscarinic acetylcholine receptor M2 (Homo sapiens, UniProt P08172); test: Antagonist activity at human muscarinic acetylcholine M2 receptor expressed in CHO cells coexpressed with Gqi5 assessed as inhibition of acetylcholine-induced calcium mobilization by FLIPR assay; type: functional, cell-based; outline: as §1
T2 sequence (P08172 whole entry): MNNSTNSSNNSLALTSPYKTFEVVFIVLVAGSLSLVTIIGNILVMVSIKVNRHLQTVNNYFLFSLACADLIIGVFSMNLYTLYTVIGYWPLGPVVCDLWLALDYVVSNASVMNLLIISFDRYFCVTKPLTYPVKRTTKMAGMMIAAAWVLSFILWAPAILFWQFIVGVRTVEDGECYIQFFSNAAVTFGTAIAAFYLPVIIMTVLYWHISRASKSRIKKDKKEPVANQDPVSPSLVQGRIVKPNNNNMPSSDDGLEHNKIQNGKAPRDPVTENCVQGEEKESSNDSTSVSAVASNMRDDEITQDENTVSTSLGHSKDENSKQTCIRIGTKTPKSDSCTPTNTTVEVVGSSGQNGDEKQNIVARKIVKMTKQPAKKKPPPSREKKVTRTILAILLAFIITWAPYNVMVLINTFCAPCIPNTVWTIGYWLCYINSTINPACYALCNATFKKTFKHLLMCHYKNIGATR

[3] = target: T3, Muscarinic acetylcholine receptor M3 (Homo sapiens, UniProt P20309); test: Antagonist activity at human muscarinic acetylcholine M3 receptor expressed in CHO cells assessed as inhibition of acetylcholine-induced calcium mobilization by FLIPR assay; type: functional, cell-based
Outline: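 Readout: inhibition of acetylcholine-mediated intracellular Ca2+ mobilization in CHO cells stably expressing human recombinant M3 receptor, reported as pIC50. Values are the mean of at least two determinations, standard deviation below 0.3 unless otherwise noted.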

[4] = target: Muscarinic acetylcholine receptor M1 and M3 (Homo sapiens) (UniProt P20309+P11229); test: Selectivity for human muscarinic acetylcholine M3 receptor over human muscarinic acetylcholine M1 receptor
Outline: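 Ratio of M1 to M3 potency from FLIPR functional assays measuring inhibition of acetylcholine-induced intracellular Ca²⁺ mobilization. The M3 assay used CHO cells stably expressing human recombinant M3 receptor; the M1 assay is described only as a FLIPR assay. pIC50 values are the mean of at least two determinations.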

[5] = target: T1, Muscarinic acetylcholine receptor M1; test: Antagonist activity at human muscarinic acetylcholine M1 receptor expressed in CHO cells assessed as inhibition of acetylcholine-induced calcium mobilization by single concentration kinetic FLIPR assay; type: functional, cell-based; details: read-out: pA2 (converted)
Outline: (§2)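 CHO cells stably expressing the human recombinant muscarinic receptor subtype, in a fluorometric imaging plate reader (FLIPR) assay. Read-out is inhibition of acetylcholine-mediated intracellular Ca2+ mobilization. Results are the mean of at least two determinations.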

[6] = target: T2, Muscarinic acetylcholine receptor M2; test: Antagonist activity at human muscarinic acetylcholine M2 receptor expressed in CHO cells coexpressed with Gqi5 assessed as inhibition of acetylcholine-induced calcium mobilization by single concentration kinetic FLIPR assay; type: functional, cell-based; details: read-out: pA2 (converted); outline: as §2
[7] = target: T3, Muscarinic acetylcholine receptor M3; test: Antagonist activity at human muscarinic acetylcholine M3 receptor expressed in CHO cells assessed as inhibition of acetylcholine-induced calcium mobilization by single concentration kinetic FLIPR assay; type: functional, cell-based; details: read-out: pA2 (converted); outline: as §2
[8] = target: Muscarinic acetylcholine receptor M3 (Homo sapiens); test: Selectivity for human muscarinic acetylcholine M3 receptor over human muscarinic acetylcholine M2 receptor
[9] = tested on: Mus musculus; test: Inhibition of methacholine-induced bronchoconstriction in conscious BALB/c mouse at 5 ug, intranasally administered as single dose after 5 hrs 15 mins; type: functional, organism-based
Outline: (§3)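 Conscious mice given a single intranasal dose of 5 µg/animal, then challenged with methacholine to induce bronchoconstriction. Inhibition of bronchoconstriction was assessed at set times after dosing.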

[10] = tested on: Mus musculus; test: Inhibition of methacholine-induced bronchoconstriction in conscious BALB/c mouse at 5 ug, intranasally administered as single dose after 24 hrs; type: functional; parameters: scale not given: the % may be the effect or the level left; outline: as §3
[11] = tested on: Mus musculus; test: Inhibition of methacholine-induced bronchoconstriction in conscious BALB/c mouse at 5 ug, intranasally administered as single dose after 48 hrs; type: functional; parameters: scale not given: the % may be the effect or the level left; outline: as §3
[12] = Half life in Sprague-Dawley rat at 2.2 mg/kg, iv and 4.8 mg/kg, po; type: ADME, organism-based; details: in vivo
[13] = Clearance in Sprague-Dawley rat at 2.2 mg/kg, iv and 4.8 mg/kg, po; type: ADME, organism-based; details: in vivo
[14] = Volume of distribution at steady state in Sprague-Dawley rat at 2.2 mg/kg, iv and 4.8 mg/kg, po; type: ADME, organism-based; details: in vivo, read-out: Vdss
[15] = Permeability across artificial membrane; type: ADME; details: PAMPA; read-out: permeability
[16] = Antagonist activity at alpha1 nicotinic acetylcholine receptor; type: functional
[17] = Antagonist activity at alpha3 nicotinic acetylcholine receptor; type: functional
[18] = target: Cytochrome P450 2D6 (Homo sapiens, UniProt P10635); test: Inhibition of CYP2D6; type: ADME
[19] = target: Cytochrome P450 2C19 (Homo sapiens, UniProt P33261); test: Inhibition of CYP2C19; type: ADME
[20] = target: Cytochrome P450 2C9 (Homo sapiens, UniProt P11712); test: Inhibition of CYP2C9; type: ADME
[21] = target: T4, Substance-K receptor (Homo sapiens) (UniProt P21452); test: Inhibition of NK2 receptor at 1 uM
T4 sequence (whole entry): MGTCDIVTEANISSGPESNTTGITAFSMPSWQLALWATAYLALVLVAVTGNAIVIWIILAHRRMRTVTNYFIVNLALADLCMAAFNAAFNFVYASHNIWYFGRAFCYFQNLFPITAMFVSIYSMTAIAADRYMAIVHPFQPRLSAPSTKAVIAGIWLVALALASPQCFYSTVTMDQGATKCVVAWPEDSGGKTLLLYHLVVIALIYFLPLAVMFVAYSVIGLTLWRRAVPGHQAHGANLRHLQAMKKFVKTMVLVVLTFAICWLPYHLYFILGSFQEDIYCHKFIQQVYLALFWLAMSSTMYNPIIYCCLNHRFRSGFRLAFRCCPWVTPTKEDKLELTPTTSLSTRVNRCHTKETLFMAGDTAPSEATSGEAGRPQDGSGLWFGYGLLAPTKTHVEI

[22] = tested on: Cavia porcellus; test: Inhibition of acetylcholine-induced bronchoconstriction in conscious Dunkin-Hartley guinea pig assessed as enhanced pause at 2.5 ug, intratracheally administered as single dose after 4 hrs
[23] = tested on: Cavia porcellus; test: Inhibition of acetylcholine-induced bronchoconstriction in conscious Dunkin-Hartley guinea pig assessed as enhanced pause at 2.5 ug, intratracheally administered as single dose after 24 hrs

T3 sequence (P20309 whole entry): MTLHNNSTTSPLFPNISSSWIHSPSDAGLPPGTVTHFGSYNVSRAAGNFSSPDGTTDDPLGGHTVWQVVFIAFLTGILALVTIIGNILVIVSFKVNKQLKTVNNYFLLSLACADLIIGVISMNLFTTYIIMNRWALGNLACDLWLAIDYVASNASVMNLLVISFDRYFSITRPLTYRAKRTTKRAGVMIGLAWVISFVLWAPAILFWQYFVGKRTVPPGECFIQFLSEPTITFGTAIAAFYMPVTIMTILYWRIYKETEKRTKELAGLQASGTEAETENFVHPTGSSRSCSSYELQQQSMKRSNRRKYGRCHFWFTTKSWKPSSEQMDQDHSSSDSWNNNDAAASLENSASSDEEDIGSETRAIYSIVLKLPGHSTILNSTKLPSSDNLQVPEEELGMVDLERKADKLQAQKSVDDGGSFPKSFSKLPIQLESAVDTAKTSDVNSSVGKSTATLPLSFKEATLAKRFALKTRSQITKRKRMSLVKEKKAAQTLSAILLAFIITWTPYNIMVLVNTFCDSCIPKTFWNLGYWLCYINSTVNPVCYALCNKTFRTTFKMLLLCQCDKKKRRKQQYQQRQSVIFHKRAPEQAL
Sequence of Muscarinic acetylcholine receptor M1 and M3 (Homo sapiens) (P20309 whole entry, looked up, one chain of several): as the sequence (P20309 whole entry) above
Sequence of Cytochrome P450 2D6 (P10635 whole entry): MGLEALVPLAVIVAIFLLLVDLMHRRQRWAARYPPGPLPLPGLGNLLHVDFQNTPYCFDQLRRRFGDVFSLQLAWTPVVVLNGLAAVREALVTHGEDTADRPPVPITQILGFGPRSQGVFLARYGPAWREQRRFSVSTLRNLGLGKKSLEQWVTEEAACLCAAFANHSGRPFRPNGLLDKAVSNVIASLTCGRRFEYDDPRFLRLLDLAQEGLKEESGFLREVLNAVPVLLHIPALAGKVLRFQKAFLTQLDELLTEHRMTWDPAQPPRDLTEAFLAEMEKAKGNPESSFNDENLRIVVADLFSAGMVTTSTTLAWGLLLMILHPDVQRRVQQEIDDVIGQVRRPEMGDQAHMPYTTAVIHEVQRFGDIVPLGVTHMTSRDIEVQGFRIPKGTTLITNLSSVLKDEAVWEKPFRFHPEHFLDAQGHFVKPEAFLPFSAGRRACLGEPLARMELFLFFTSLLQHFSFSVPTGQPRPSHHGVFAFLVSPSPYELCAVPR
Sequence of Cytochrome P450 2C19 (P33261 whole entry): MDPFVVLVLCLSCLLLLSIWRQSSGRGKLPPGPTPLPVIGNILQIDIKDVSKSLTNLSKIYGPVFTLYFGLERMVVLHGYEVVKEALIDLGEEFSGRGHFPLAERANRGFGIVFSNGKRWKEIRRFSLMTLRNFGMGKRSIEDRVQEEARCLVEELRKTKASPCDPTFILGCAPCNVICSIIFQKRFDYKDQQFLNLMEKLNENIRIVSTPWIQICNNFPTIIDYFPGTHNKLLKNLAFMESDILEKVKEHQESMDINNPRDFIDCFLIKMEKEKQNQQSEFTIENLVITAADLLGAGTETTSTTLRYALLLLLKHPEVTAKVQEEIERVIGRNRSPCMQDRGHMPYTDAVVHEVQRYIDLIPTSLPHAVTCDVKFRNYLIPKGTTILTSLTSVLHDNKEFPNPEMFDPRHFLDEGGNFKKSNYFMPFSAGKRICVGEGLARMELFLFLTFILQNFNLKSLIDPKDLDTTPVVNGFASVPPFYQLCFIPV
Sequence of Cytochrome P450 2C9 (P11712 whole entry): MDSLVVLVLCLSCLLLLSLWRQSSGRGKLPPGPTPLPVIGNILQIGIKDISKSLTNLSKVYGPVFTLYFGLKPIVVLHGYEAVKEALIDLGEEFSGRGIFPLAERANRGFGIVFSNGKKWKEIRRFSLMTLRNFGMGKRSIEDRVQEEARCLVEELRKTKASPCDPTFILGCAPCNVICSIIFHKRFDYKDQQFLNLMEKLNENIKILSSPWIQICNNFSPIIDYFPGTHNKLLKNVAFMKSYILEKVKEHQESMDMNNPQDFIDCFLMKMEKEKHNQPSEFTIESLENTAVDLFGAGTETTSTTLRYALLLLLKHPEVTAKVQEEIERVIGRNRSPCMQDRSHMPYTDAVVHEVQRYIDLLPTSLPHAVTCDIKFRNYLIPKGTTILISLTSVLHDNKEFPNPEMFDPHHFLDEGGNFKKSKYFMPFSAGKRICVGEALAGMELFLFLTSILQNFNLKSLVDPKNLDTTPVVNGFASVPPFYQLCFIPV

## CCOC(=O)c1ccc(NC(=O)N[C@H](Cc2ccc(O)cc2)C(=O)N[C@H]2CCN(Cc3ccc(O)cc3)C2)cc1
[1]
  IC50: 12600 nM
[2]
  IC50: 5010 nM
[3]
  IC50: 3160 nM

## CCOC(=O)c1ccc(NC(=O)N[C@@H](Cc2ccc(O)cc2)C(=O)NC2CCN(Cc3ccc(O)cc3)C2)cc1 (stereo not given in full)
[1]
  IC50: 2000 nM
[2]
  IC50: 158 nM
[3]
  IC50: 20 nM
[4]
  Selectivity ratio: 100

## CCOC(=O)c1ccc(NC(=O)N[C@H](Cc2ccc(O)cc2)C(=O)N[C@@H]2CCN(Cc3ccc(O)cc3)C2)cc1
[1]
  IC50: 20000 nM
[2]
  IC50: 20000 nM
[3]
  IC50: 20000 nM

## Cc1cn2cc(CNC(=O)[C@H](Cc3ccc(O)cc3)NC(=O)Nc3ccc(C(=O)OC(C)C)cc3)[n+](Cc3ccc4ccccc4c3)c2s1.O=C([O-])C(F)(F)F
[5]
  Kb: 0.794 nM
[6]
  Kb: 1.58 nM
[7]
  Kb: 0.0251 nM
[8]
  pA2: 10.6
[4]
  Selectivity ratio: 30
[9]
  Activity: Active
[10]
  Activity: > 80%
[11]
  Activity: > 60%

## CCOC(=O)c1ccc(NC(=O)N[C@@H](Cc2ccc(O)cc2)C(=O)N[C@@H]2CCN(Cc3ccc(O)cc3)C2)cc1
[1]
  IC50: 3980 nM
[2]
  IC50: 1580 nM
[3]
  IC50: 1580 nM

## CC(C)OC(=O)c1ccc(NC(=O)N[C@@H](Cc2ccc(O)cc2)C(=O)N[C@H]2CCC[N+](C)(Cc3cccc(O)c3)C2)cc1.[I-] (stereo not given in full)
[6]
  Kb: 1 nM
[12]
  half-life: 1.1 h
[13]
  clearance: 15 mL/min/kg
[14]
  Vd: 0.55 L/kg
[15]
  Papp: < 0.3 ×10⁻⁶ cm/s
[16]
  pIC50: 6.1
[17]
  pIC50: 6.1
[18]
  IC50: 3980 nM
[19]
  IC50: > 10000 nM
[20]
  IC50: > 10000 nM
[9]
  Activity: Active
[10]
  Activity: > 80%
[11]
  Activity: > 30%

## CCOC(=O)c1ccc(NC(=O)N[C@@H](Cc2ccc(O)cc2)C(=O)N[C@H]2CCN(Cc3ccc(O)cc3)C2)cc1
[1]
  IC50: 1000 nM
[2]
  IC50: 126 nM
[3]
  IC50: 15.8 nM
[4]
  Selectivity ratio: 80

## Cc1cn2cc(CNC(=O)[C@H](Cc3ccc(O)cc3)NC(=O)Nc3ccc(C(=O)OC4CCCCC4)s3)[n+](Cc3ccc4ccccc4c3)c2s1.[I-]
[5]
  Kb: 0.316 nM
[6]
  Kb: 0.2 nM
[7]
  Kb: 0.0126 nM
[4]
  Selectivity ratio: 25
[21]
  inhibition: 74%
[22]
  inhibition (INH): 93%
[23]
  inhibition (INH): 88%
